Source: PubChem
CHO parental Ca: ATP-evoked calcium signal inhibitors, parental CHO, primary screen, counter-screen for OX1R antagonist project, cell-based, fluorescence, Fluo-8 calcium dye | inhibition, % at 5.6 µM | parental CHO-K1, ATP-induced calcium, Fluo-8 fluorescence | actives 0.63% (n = 330,000);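 active means inhibition above that plate's mean sample inhibition plus 3 SD, cut at about 26% in these data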
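Material – parental CHO cells · Reagent – ATP stimulus · Compound – single nominal dose of 5.6 µM per compound · Detection – Fluo-8 fluorescence · Read-out basis – percent inhibition of calcium signal · Controls – ATP-challenged DMSO wells low, unchallenged DMSO wells high · Repeats – no replicates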
GalR3 antag: GalR3 antagonists in HEK293 cells, primary screen, cell-based, fluorescence readout; Galanin receptor type 3 (Homo sapiens), O60755; AID 651719, 2012; inhibition, % at 3 µM; actives 0.44% (n = 360,000); HEK293 GalR3-CNG cAMP membrane potential fluorescence; galR3 body fused to GalR1 C-terminus;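 active means inhibition above the screen-wide average plus 3 SD, cut at about 13% in these data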;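 further: forskolin and galanin both at EC90 stimulate the cells; cAMP rise reported by CNG channel membrane potential dye signal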
TAAR1 antagonist: human TAAR1 antagonists, primary screen, Fluo-8 calcium fluorescence, CHO RD-HGA16 cells; Trace amine-associated receptor 1 (Homo sapiens), Q96RJ0; antagonist; inhibition, % at 3 µM; actives 1.5% (n = 360,000); AID 624466, 2012;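 active means inhibition above a per-plate cutoff, the mean inhibition of test compounds on that plate plus 3 SD, cut at about 49% in these data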
Target sequence (Q96RJ0 whole entry, looked up): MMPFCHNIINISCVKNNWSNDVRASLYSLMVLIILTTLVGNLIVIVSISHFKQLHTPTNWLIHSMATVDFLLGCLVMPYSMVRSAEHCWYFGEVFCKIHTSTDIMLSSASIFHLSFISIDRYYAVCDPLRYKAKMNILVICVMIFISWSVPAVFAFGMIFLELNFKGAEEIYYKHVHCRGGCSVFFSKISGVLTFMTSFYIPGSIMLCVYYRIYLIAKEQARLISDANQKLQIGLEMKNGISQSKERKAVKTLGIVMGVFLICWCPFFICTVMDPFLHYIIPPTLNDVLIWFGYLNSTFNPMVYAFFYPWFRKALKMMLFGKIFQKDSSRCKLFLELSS
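System: RD-HGA16 CHO cells with stable hTAAR1 and Gα16 | Probe or stimulus: EC80 β-phenethylamine stimulus | Dosing: 3 µM, single point | Times: Dye loading 75 min at 37 °C, then 30 min room temperature | Measured by: Fluo-8 calcium-sensitive fluorescence | Read-out basis: % inhibition of agonist calcium response | Replicates: n of 1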
OX1R antag-1: OX1R (HCRTR1) antagonists, primary screen, fluorescence, CHO/OX1R cells, Fluo-8 calcium, orexin A; Orexin/Hypocretin receptor type 1 (Homo sapiens), O43613; Fluo-8 calcium fluorescence; inhibition, % at 5 µM; actives 0.43% (n = 330,000);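 active means inhibition above its plate's threshold, mean inhibition of all tested compounds on the plate plus 3 SD, cut at about 37% in these data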
Target sequence (O43613 whole entry, looked up): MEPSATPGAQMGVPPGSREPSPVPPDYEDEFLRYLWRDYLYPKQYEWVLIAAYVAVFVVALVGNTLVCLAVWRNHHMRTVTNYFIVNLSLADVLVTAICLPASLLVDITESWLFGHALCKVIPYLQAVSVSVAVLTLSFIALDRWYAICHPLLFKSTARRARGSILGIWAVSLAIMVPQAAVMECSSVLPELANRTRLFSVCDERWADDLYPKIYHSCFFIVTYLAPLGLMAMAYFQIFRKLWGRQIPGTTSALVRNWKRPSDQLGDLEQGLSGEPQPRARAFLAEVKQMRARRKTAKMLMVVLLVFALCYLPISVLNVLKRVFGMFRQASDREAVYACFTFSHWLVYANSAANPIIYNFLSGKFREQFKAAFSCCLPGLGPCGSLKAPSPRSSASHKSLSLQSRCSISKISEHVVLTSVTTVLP
TAAR1 ag: human TAAR1 agonists, primary screen, Fluo-8 calcium fluorescence, CHO RD-HGA16 cells; Trace amine-associated receptor 1 (Homo sapiens), Q96RJ0; actives 0.99% (n = 360,000); vehicle wells 0%, saturating PEA agonist 100%; activation, % at 3 µM;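 active means activation above the mean activation of all test compounds in the run plus 3 SD, cut at about 38% in these data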
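Assay system: CHO-derived RD-HGA16 cells with stable Gα16 and human TAAR1; timing: 17-24 h seeding, 75 min 37 °C dye, 30 min RT; read-out: % activation from peak over basal fluorescence ratio, DMSO-to-PEA scaled; measured by: kinetic Fluo-8 calcium fluorescence; benchmarks: low control DMSO, high control PEA (EC100); doses: 3 µM single concentration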
OX1R antag-2: antagonists of human orexin 1 receptor (OX1R) | Orexin/Hypocretin receptor type 1 (Homo sapiens), O43613 | OX1R-expressing cells, FRET antagonist read-out | inhibition, % at 6.6 µM | actives 1.8% (n = 330,000) | AID 485270, 2010; in the data active means inhibition mostly above about 38%, no sharp cut-off; inactive means mostly below about 40%
nonsel antag count: nonselective antagonists in TAAR1 counter-screen cells, counter-screen for hTAAR1 antagonist project, cell-based, fluorescence, calcium; counterscreen cell line, antagonist mode; inhibition, % at 3 µM; actives 77% (n = 2,400); shares compounds with TAAR1 antagonist; in the data active means inhibition above about 22%;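 further: CHO-Ga16 host cells stimulated with ATP at an EC80 level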
TAAR1 antag conf: human TAAR1 antagonists, retest of hits, confirmation, cell-based, fluorescence; shares compounds with TAAR1 antagonist; TAAR1-expressing cells, fluorescence antagonist read-out; actives 40% (n = 2,400); inhibition, % at 3 µM; in the data active means inhibition above about 49%;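 further: CHO-Ga16 host cells challenged with agonist PEA near its EC80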
Ga16 nonsel ag: calcium activation in Ga16-expressing cells, counter-screen for TAAR1 antagonist project, cell-based, fluorescence; activation, % at 3 µM; agonist counterscreen; actives 18% (n = 2,400); shares compounds with TAAR1 antagonist; in the data active means activation above about 12%
TAAR1 ag count: TAAR1 activation by candidate antagonists – cell-based, fluorescence, counter-screen for TAAR1 antagonist project. actives 2% (n = 2,400). shares compounds with TAAR1 antagonist. activation, % at 3 µM. hTAAR1 cell line, agonist mode; in the data active means activation above about 37%;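 further: CHO cells stably expressing TAAR1 with calcium dye readout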
Numbers stand for hits. A selection: hits, their analogues and other compounds. The true share with any hit is near 4.2%.

What do the screens show for `O=C(N/N=C/c1ccccc1F)c1ccccc1OCc1ccccc1`?
CHO parental Ca: inactive; GalR3 antag: inactive; TAAR1 antagonist: 51.2; OX1R antag-1: inactive; TAAR1 ag: inactive; OX1R antag-2: inactive; nonsel antag count: inactive; TAAR1 antag conf: inactive; Ga16 nonsel ag: inactive; TAAR1 ag count: inactive

Results for CN(O)/C=N/C(=S)Nc1ccc(Cl)cc1Cl ?
CHO parental Ca: inactive; GalR3 antag: inactive; TAAR1 antagonist: inactive; OX1R antag-1: inactive; TAAR1 ag: inactive; OX1R antag-2: inactive

Results for COCCN1Cc2cc(C(=O)OC)c3c(c2C1=O)c1cc(F)ccc1n3C(=O)c1ccccc1 ?
GalR3 antag: inactive; TAAR1 antagonist: 74; TAAR1 ag: inactive; nonsel antag count: 32; TAAR1 antag conf: 49; Ga16 nonsel ag: inactive; TAAR1 ag count: inactive

Results for COc1cc(/C=N/NC(=O)c2cccc([N+](=O)[O-])c2)ccc1O ?
CHO parental Ca: inactive; GalR3 antag: inactive; TAAR1 antagonist: inactive; OX1R antag-1: inactive; TAAR1 ag: inactive; OX1R antag-2: inactive

How did N#CCc1ccc(NC(=O)c2ccc(S(=O)(=O)N3CCCC3)cc2)cc1 do in these assays?
CHO parental Ca: inactive; GalR3 antag: inactive; TAAR1 antagonist: 57; OX1R antag-1: inactive; TAAR1 ag: inactive; OX1R antag-2: inactive; nonsel antag count: 30; TAAR1 antag conf: 54; Ga16 nonsel ag: 15; TAAR1 ag count: inactive

How did COc1ccc(CN(Cc2cc3ccc(C)cc3[nH]c2=O)Cc2nnnn2C2CCCC2)cc1 do in these assays?
CHO parental Ca: inactive; GalR3 antag: inactive; TAAR1 antagonist: 56; OX1R antag-1: inactive; TAAR1 ag: inactive; OX1R antag-2: inactive; nonsel antag count: inactive; TAAR1 antag conf: inactive; Ga16 nonsel ag: inactive; TAAR1 ag count: inactive

What do the screens show for `CN(C)S(=O)(=O)n1cc(/C=C(\NC(=O)c2ccccc2Cl)C(=O)NCCCn2ccnc2)c2ccccc21`?
CHO parental Ca: inactive; GalR3 antag: inactive; TAAR1 antagonist: 55; OX1R antag-1: inactive; TAAR1 ag: inactive; OX1R antag-2: inactive; nonsel antag count: inactive; TAAR1 antag conf: inactive; Ga16 nonsel ag: inactive; TAAR1 ag count: inactive

How did CCCCN1C(=O)c2ccc(C(=O)Nc3ccc(C)c(S(=O)(=O)N(C)C)c3)cc2C1=O do in these assays?
CHO parental Ca: inactive; GalR3 antag: inactive; TAAR1 antagonist: 68; OX1R antag-1: inactive; TAAR1 ag: inactive; OX1R antag-2: inactive; nonsel antag count: 50; TAAR1 antag conf: 54; Ga16 nonsel ag: 13; TAAR1 ag count: inactive

What do the screens show for `O=C(Cn1cc(/C=N/O)c2ccccc21)N1CCOCC1`?
CHO parental Ca: inactive; GalR3 antag: inactive; TAAR1 antagonist: inactive; OX1R antag-1: inactive; TAAR1 ag: inactive; OX1R antag-2: inactive

How did COc1ccc(N(C)S(=O)(=O)c2cccc(C(=O)Nc3cccc(C(=O)NC4CC4)c3)c2)cc1 do in these assays?
CHO parental Ca: inactive; GalR3 antag: inactive; TAAR1 antagonist: 60.6; OX1R antag-1: inactive; TAAR1 ag: inactive; OX1R antag-2: inactive; nonsel antag count: inactive; TAAR1 antag conf: inactive; Ga16 nonsel ag: inactive; TAAR1 ag count: inactive

Results for COc1ccc(C2c3[nH]c4ccccc4c3C[C@H]3C(=O)N(c4ccccc4C(=O)NCCN4CCOCC4)C(=O)N23)cc1 (stereo partly drawn) ?
CHO parental Ca: inactive; GalR3 antag: inactive; TAAR1 antagonist: 53; OX1R antag-1: inactive; TAAR1 ag: inactive; OX1R antag-2: inactive; nonsel antag count: inactive; TAAR1 antag conf: inactive; Ga16 nonsel ag: inactive; TAAR1 ag count: inactive

How did O=C(N[C@H](C(=O)N1CCC[C@H]1C(=O)NCCc1ccccc1Cl)c1ccccc1)C1CCCC1 do in these assays?
GalR3 antag: inactive; TAAR1 antagonist: inactive; TAAR1 ag: inactive

Results for Cc1ccc(C(C)C)c(OCc2ccc(C(=O)N/N=C/c3cccc(O)c3O)cc2)c1 ?
CHO parental Ca: inactive; GalR3 antag: inactive; TAAR1 antagonist: 77.4; OX1R antag-1: inactive; TAAR1 ag: inactive; OX1R antag-2: inactive; nonsel antag count: 46.6; TAAR1 antag conf: 80.0; Ga16 nonsel ag: inactive; TAAR1 ag count: inactive

Results for CC(=O)c1cccc(NC(=O)COC(=O)[C@@H](NC(=O)OCc2ccccc2)C(C)C)c1 ?
CHO parental Ca: inactive; GalR3 antag: inactive; TAAR1 antagonist: 60; OX1R antag-1: inactive; TAAR1 ag: inactive; OX1R antag-2: inactive; nonsel antag count: 30; TAAR1 antag conf: 50; Ga16 nonsel ag: inactive; TAAR1 ag count: inactive

What do the screens show for `C[C@@H](C(=O)NCCc1c[nH]c2ccccc12)[C@@H]1C[C@@]1(C)[C@@H](NC(=O)OCc1ccccc1)c1ccccc1`?
CHO parental Ca: inactive; GalR3 antag: inactive; TAAR1 antagonist: inactive; OX1R antag-1: inactive; TAAR1 ag: inactive; OX1R antag-2: inactive

What do the screens show for `COc1ccc(CCNC(=O)c2cc3c(=O)n4ccccc4nc3n(CC3CCCO3)c2=N)cc1` (stereo not drawn)?
GalR3 antag: inactive; TAAR1 antagonist: inactive; TAAR1 ag: inactive

How did O=C(NCc1ccccc1)C1=C[C@@H](c2ccc3c(c2)OCO3)C[C@@H](OCc2ccc(CO)cc2)O1 do in these assays?
CHO parental Ca: inactive; GalR3 antag: inactive; TAAR1 antagonist: inactive; OX1R antag-1: inactive; TAAR1 ag: inactive; OX1R antag-2: inactive

Results for CCOC(=O)C1CCCN(C(=O)c2cnn3c(C(F)(F)F)cc(-c4ccccc4)nc23)C1 (stereo not drawn) ?
CHO parental Ca: inactive; GalR3 antag: inactive; TAAR1 antagonist: inactive; OX1R antag-1: inactive; TAAR1 ag: inactive; OX1R antag-2: inactive

How did COc1cc2c(cc1OC)CN(c1ccc(-c3ccccc3OC)nn1)CC2 do in these assays?
CHO parental Ca: inactive; OX1R antag-1: inactive; OX1R antag-2: inactive
